According to ChEMBL document CHEMBL1208661, “Synthesis, characterization, in vitro and molecular docking studies of new 2,5-dichloro thienyl substituted thiazole derivatives for antimicrobial properties” (2010):
In brackets after ≈: the same amount, converted by molar mass. Activity calls are given as the source filed them. The rule behind the calls is not given here.

Key:
[1] = test system: Aspergillus fumigatus; experiment: Antifungal activity against Aspergillus fumigatus NCIM 902 at 10 ug/ml after 3 to 4 days by serial plate dilution method; assay type: functional, organism-based
How it was run: (§1)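 Sabouraud agar was used (peptone, D-glucose and agar in water, pH 5.7). Plates were lawned with a saline spore suspension and dried at 37 °C for 1 h. Wells were punched in the agar and filled with compound in DMSO, with a DMSO solvent control. Plates were run in triplicate at 37 °C for 3–4 days.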

[2] = test system: Trichophyton mentagrophytes; experiment: Antifungal activity against recultured Trichophyton mentagrophytes after 3 to 4 days by serial plate dilution method; assay type: functional; how it was run: as §1
[3] = test system: Pseudomonas aeruginosa; experiment: Antibacterial activity against Pseudomonas aeruginosa after 24 hrs by disc diffusion method; assay type: functional
How it was run: (§2)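 Paper discs (6.25 mm, Whatman No. 1) were dry-heat sterilized at 140 °C for 1 h. Test compounds were made up at different concentrations in dimethylformamide and loaded onto batches of 100 discs, using 1 ml holding 100 times the per-disc amount. Discs were placed in triplicate on nutrient agar seeded with fresh bacteria.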

[4] = test system: Staphylococcus aureus; experiment: Antibacterial activity against Staphylococcus aureus Smith after 24 hrs by disc diffusion method; assay type: functional; how it was run: as §2
[5] = test system: Klebsiella pneumoniae; experiment: Antibacterial activity against Klebsiella pneumoniae after 24 hrs by disc diffusion method; assay type: functional; how it was run: as §2
[6] = test system: Aspergillus flavus; experiment: Antifungal activity against Aspergillus flavus NCIM 524 after 3 to 4 days by serial plate dilution method; assay type: functional; how it was run: as §1
[7] = test system: Talaromyces marneffei; experiment: Antifungal activity against recultured Penicillium marneffei after 3 to 4 days by serial plate dilution method; assay type: functional; how it was run: as §1
[8] = test system: Escherichia coli; experiment: Antibacterial activity against Escherichia coli after 24 hrs by disc diffusion method; assay type: functional; how it was run: as §2
[9] = test system: Aspergillus flavus; experiment: Antifungal activity against Aspergillus flavus NCIM 524 at 10 ug/ml after 3 to 4 days by serial plate dilution method; assay type: functional, organism-based; how it was run: as §1
[10] = test system: Talaromyces marneffei; experiment: Antifungal activity against recultured Penicillium marneffei at 10 ug/ml after 3 to 4 days by serial plate dilution method; assay type: functional, organism-based; how it was run: as §1
[11] = test system: Trichophyton mentagrophytes; experiment: Antifungal activity against recultured Trichophyton mentagrophytes at 10 ug/ml after 3 to 4 days by serial plate dilution method; assay type: functional, organism-based; how it was run: as §1
[12] = test system: Aspergillus fumigatus; experiment: Antifungal activity against Aspergillus fumigatus NCIM 902 after 3 to 4 days by serial plate dilution method; assay type: functional; how it was run: as §1

Row | SMILES | MIC [1] | MIC [2] | MIC [3] | MIC [4] | MIC [5] | MIC [6] | MIC [7] | MIC [8] | MIC [9] | MIC [10] | MIC [11] | MIC [12]
1 | COc1ccccc1-c1nc(-c2cc(Cl)sc2Cl)cs1 | inactive | 12.5 µg/mL (≈ 36.5 µM) | 12.5 µg/mL (≈ 36.5 µM) | 6.25 µg/mL (≈ 18.3 µM) | 100 µg/mL (≈ 292 µM) | 100 µg/mL (≈ 292 µM) | 12.5 µg/mL (≈ 36.5 µM) | 6.25 µg/mL (≈ 18.3 µM) | – | – | – | –
2 | Fc1ccccc1-c1nc(-c2cc(Cl)sc2Cl)cs1 | inactive | – | inactive | 100 µg/mL (≈ 303 µM) | inactive | – | – | inactive | inactive | inactive | inactive | –
3 | CC1(C)S[C@@H]2[C@H](NC(=O)[C@H](N)c3ccccc3)C(=O)N2[C@H]1C(=O)O [AMPICILLIN] | – | – | < 6.25 µg/mL | < 6.25 µg/mL | < 6.25 µg/mL | – | – | < 6.25 µg/mL | – | – | – | –
4 | Clc1cc(-c2csc(-c3cccnc3)n2)c(Cl)s1 | inactive | – | 100 µg/mL (≈ 319 µM) | 100 µg/mL (≈ 319 µM) | inactive | – | – | inactive | inactive | inactive | inactive | –
5 | C[C@@H]1[C@H](O)[C@@H](C)/C=C/C=C/C=C/C=C/C=C/C=C/C=C/[C@H](O[C@@H]2O[C@H](C)[C@@H](O)[C@H](N)[C@@H]2O)C[C@@H]2O[C@](O)(C[C@@H](O)C[C@@H](O)[C@H](O)CC[C@@H](O)C[C@@H](O)CC(=O)O[C@H]1C)C[C@H](O)[C@H]2C(=O)O [AMPHOTERICIN B] | – | < 6.25 µg/mL | – | – | – | < 6.25 µg/mL | < 6.25 µg/mL | – | – | – | – | < 6.25 µg/mL
6 | Nc1nc(-c2cc(Cl)sc2Cl)cs1 | – | 12.5 µg/mL (≈ 49.8 µM) | 12.5 µg/mL (≈ 49.8 µM) | 6.25 µg/mL (≈ 24.9 µM) | 12.5 µg/mL (≈ 49.8 µM) | 6.25 µg/mL (≈ 24.9 µM) | 12.5 µg/mL (≈ 49.8 µM) | 6.25 µg/mL (≈ 24.9 µM) | – | – | – | 6.25 µg/mL (≈ 24.9 µM)
7 | Clc1cc(-c2csc(-c3cccc4cccnc34)n2)c(Cl)s1 | – | 6.25 µg/mL (≈ 17.2 µM) | 12.5 µg/mL (≈ 34.4 µM) | 6.25 µg/mL (≈ 17.2 µM) | 6.25 µg/mL (≈ 17.2 µM) | 6.25 µg/mL (≈ 17.2 µM) | 6.25 µg/mL (≈ 17.2 µM) | 12.5 µg/mL (≈ 34.4 µM) | – | – | – | 12.5 µg/mL (≈ 34.4 µM)
